An excerpt weighted towards active compounds, which were near 1.8% of everything screened.
Runt-CBFb FRET: inhibitors of RUNX1 Runt–CBFb binding, primary screen, biochemical, FRET, Cerulean-Runt, Venus-CBFb, uHTS; Runt-related transcription factor 1 (Homo sapiens) + Core-binding factor subunit beta …; Cerulean-Runt/Venus-CBFb FRET ratio 530/480, 1 h; inhibition, % at 20 µM; 220,000 compounds, 0.46% hits; AID 1496, 2009;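 active = inhibition over about 50% at 20 µM in the single-dose screen, limit read from the data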
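System: Cerulean-labeled Runt domain protein | Quantity: 100 nM of each labeled protein | Schedule: 1 h compound exposure, room temperature | Detection: Fluorescence energy transfer, 422 nm excitation, 530/480 nm emission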
Platelet DG rel: inhibitors of platelet dense granule secretion, primary screen, cell-based, MLPCN, human platelets | 300,000 compounds, 0.22% hits | human platelet-rich plasma, SFLLRN dense granule ATP release, luminescence | inhibition, %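 (compounds screened at 7.5 µM in platelet-rich plasma)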;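 active = mean replicate score, as percent of positive control, at or above 50; inconclusive = mean below 50 but at least one replicate at or above 50; inactive = mean and every replicate below 50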
Runt-SMMHC FRET: inhibitors of RUNX1 Runt–CBFb-SMMHC binding, primary screen, biochemical, FRET, Cerulean-Runt, Venus-CBFb-SMMHC, uHTS; Runt-related transcription factor 1 (Homo sapiens) + Core-binding factor subunit beta …; Cerulean-Runt/Venus-CBFb-SMMHC FRET ratio 530/480, 1 h; inhibition, % at 20 µM; 220,000 compounds, 0.74% hits; AID 1434, 2008;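 active = mean inhibition across duplicate retests at 20 µM reaching about 50%, limit read from the data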;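 also: inhibitors lower the FRET ratio by blocking Runt binding to CBFb-SMMHC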
Rce1 inh: yeast Rce1p protease inhibitors, primary screen, biochemical, fluorescence, cell-free homogeneous; CAAX prenyl protease 2 (Saccharomyces cerevisiae (strain ATCC 204508 / S288c)), Q03530; yeast membranes, quenched prenylated peptide cleavage fluorescence; calls only; 290,000 compounds, 0.27% hits; AID 2563, 2010;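 active = fall in fluorescence gain of 50% or more versus controls, with final raw signal at or below 3038400; inconclusive = same 50% fall but final raw signal above 3038400; inactive = fall in fluorescence gain under 50%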
Target sequence (Q03530 whole entry, looked up): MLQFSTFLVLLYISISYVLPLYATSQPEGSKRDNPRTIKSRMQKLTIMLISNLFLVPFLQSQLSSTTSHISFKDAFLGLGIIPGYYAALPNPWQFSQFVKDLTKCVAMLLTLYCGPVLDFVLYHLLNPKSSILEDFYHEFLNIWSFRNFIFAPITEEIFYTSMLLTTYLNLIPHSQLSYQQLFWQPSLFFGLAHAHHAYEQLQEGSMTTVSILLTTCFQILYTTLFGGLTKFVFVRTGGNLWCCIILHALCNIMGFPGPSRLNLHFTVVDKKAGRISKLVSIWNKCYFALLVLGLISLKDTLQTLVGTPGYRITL
RanGTP-Imp inh: inhibitors of RanGTP-importin-beta interaction, primary screen, biochemical, FRET, CFP-Ran, YFP-importin-beta, homogeneous; Ran GTPase (GTP-bound) - importin-beta complex; cell-free CFP-Ran/YFP-importin-beta FRET ratio; inhibition, % (test concentration not listed); 300,000 compounds, 1.1% hits;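 active = more than half of the replicate wells show a fall in the fluorescence ratio signal beyond about 16%, limit read from the data, passing the limit was not always enough; inconclusive = exactly half of the replicate wells pass the set limit; inactive = fewer than half of replicates pass the limit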
Each line names hits and unclear results; the compound was inactive in the other large screens.

CC(C)(C)CN1CCN(CCCc2ccccc2)C(CCO)C1 (stereo not given)	none (no result: Runt-CBFb FRET, Runt-SMMHC FRET)
CCOC(=O)C1=C(CSc2nc3c(cc2C#N)CCC3)OC(N)=C(C#N)C1c1ccccc1 (stereo not given)	none (no result: Runt-CBFb FRET, Rce1 inh)
COC(=O)Cc1c(C)c2ccc(O)c(CN3CCCC(C)C3)c2oc1=O (stereo not given)	Runt-CBFb FRET 98.1, Runt-SMMHC FRET 111.6, Rce1 inh inconclusive, RanGTP-Imp inh 21.9
CC(=O)Oc1ccc2cc(-c3nc4ccccc4n3C)c(=O)oc2c1	RanGTP-Imp inh 147.1 (no result: Rce1 inh)
COC(=O)C1=C(C)OC(N)=C(C#N)C1c1ccccc1F (stereo not given)	none
COc1ccccc1-c1c(C#N)c(N)nc2c1CCc1ccccc1-2	RanGTP-Imp inh 20
O=C(Nc1cccc(NC(=O)c2cccnc2Cl)c1)c1ccco1	Platelet DG rel 112.4
CCCCC(NC(=O)CCc1c(C)c2cc3c4c(oc3c(C)c2oc1=O)CCCC4)C(=O)O (stereo not given)	none (no result: Runt-CBFb FRET, Runt-SMMHC FRET)
N#C/C(=C\c1c(Cl)cccc1Cl)c1nc2ccccc2o1	none
N#CC1=C(N)C(C#N)(C#N)C(c2cccnc2)C2CN(C(=O)OCc3ccccc3)CC=C12 (stereo not given)	Platelet DG rel inconclusive
CN(C)/C=C/C(=O)c1ccc2noc(-c3ccccc3)c2c1	none (no result: Runt-CBFb FRET, Runt-SMMHC FRET)
C[C@@H](O)C1NC(=O)[C@H](CCCCN)NC(=O)c2cc([N+](=O)[O-])cc(I)c2OCC[C@@H](C(N)=O)NC1=O (stereo not given in full)	none
CC(OC(=O)c1ccccc1NCCO)C(=O)NCC(=O)Nc1ccc(F)c(F)c1F (stereo not given)	none (no result: Runt-CBFb FRET, Runt-SMMHC FRET)
Cc1cccn2c(=O)c3cc(C(=O)NC4CCCC4)c(=N)n(C4CCCC4)c3nc12	Runt-SMMHC FRET 63, RanGTP-Imp inh 180
Cc1ccc(C(=O)Nc2cccnc2)cc1Cl	none (no result: Runt-CBFb FRET, Runt-SMMHC FRET)
CCCCCCCCNC(C)C(O)c1ccc(SC(C)C)cc1 (stereo not given)	Rce1 inh active
CC1(C)C2CCC1(CS(=O)(=O)N1CCN(c3ccc(F)cc3)CC1)C(=O)C2 (stereo not given)	none (no result: Runt-CBFb FRET, Runt-SMMHC FRET)
CC(C)Cn1nc(NS(=O)(=O)c2ccccc2)c2cc3ccccc3nc21	none
Cc1ccc2nc(-c3ccccc3)cn2c1	Platelet DG rel 73.3, Rce1 inh active
CN1CC=C2C(C#N)=C(N)C(C#N)(C#N)[C@H](c3ccoc3)[C@H]2C1	Runt-SMMHC FRET 59.0, RanGTP-Imp inh 51.5
CN1CCc2c(sc(/N=C/c3ccco3)c2C(N)=O)C1	Runt-CBFb FRET 106.1, Runt-SMMHC FRET 62.5
CCOc1ccc(NS(=O)(=O)c2c(C)nc3sccn3c2=O)cc1	none (no result: Runt-CBFb FRET, Runt-SMMHC FRET)
CCn1c(=O)cc(SCC(=O)Nc2ccc(OC)c(OC)c2)c2ccccc21	none
Cc1ccc2nc(-c3ccc(O)c(O)c3)cn2c1	RanGTP-Imp inh inconclusive (no result: Runt-CBFb FRET, Runt-SMMHC FRET)
O=c1[nH]c(Nc2ccccc2)cc2cc(Br)ccc12	RanGTP-Imp inh 83 (no result: Runt-CBFb FRET, Runt-SMMHC FRET)
N#Cc1c(NCCCO)nc(NCc2ccccc2)c2c1CCN(Cc1ccccc1)C2	RanGTP-Imp inh 89.5
Cc1ccc(S(=O)(=O)c2cc3c(=O)n4ccccc4nc3n(C3CCCCC3)c2=N)cc1	RanGTP-Imp inh 48 (no result: Runt-CBFb FRET, Runt-SMMHC FRET)
COC(=O)c1sccc1NC(=O)Cc1ccc(Br)cc1	none
Cc1oc(C)c2c(=O)ccc3c(c12)OC(N)=C(C#N)C3c1ccccc1Cl (stereo not given)	RanGTP-Imp inh 28 (no result: Platelet DG rel)
O=c1oc2c(CN3CCOCC3)c(O)c(Cl)cc2c2c1CCC2	Runt-CBFb FRET 103.9, Runt-SMMHC FRET 176.4 (no result: Platelet DG rel, Rce1 inh, RanGTP-Imp inh)
CCCn1c(-c2cccs2)nc2nc3ccccc3nc21	Runt-SMMHC FRET 131
CN(C)CCCNc1c2ccccc2nc2ccccc12	RanGTP-Imp inh 108 (no result: Runt-CBFb FRET, Runt-SMMHC FRET)
COC(=O)c1cnn2c3c(c(C)nc12)CCCC3	Rce1 inh active
Cc1ccccc1C(=O)O/N=C(\N)c1ccccc1	Platelet DG rel 60, RanGTP-Imp inh inconclusive (no result: Runt-CBFb FRET, Runt-SMMHC FRET)
